Compound activity from PubChem BioAssay.
TLR9-MyD88 inh = inhibitors of human TLR9-MyD88 binding; inhibition, % at 4.98 µM; AID 504734; hit rate 0.21% among 340,000; Q9NR96+Q99836; CHO BLA complementation TLR9-MyD88, CCF4 FRET ratio;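 active means inhibition above the mean over all tested compounds plus 3 SD, cut at about 21% in these data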;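 further: 0% = DMSO only wells and 100% = clavulanate BLA inhibitor control wells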
SR-BI HDL uptake = inhibitors of mouse SR-BI mediated HDL lipid uptake; Q61009; ldlA[mSR-BI] CHO cells, DiI-HDL uptake fluorescence, 3 h; inhibition, % at 12.5 µM; hit rate 0.96% among 320,000; AID 488896;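 active means mean replicate inhibition of at least 70% and a set share of replicates each scoring 70 or more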;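 further: 0% = median of neutral control wells and 100% = median of positive control wells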
Hep lipid drop = hepatic lipid droplet formation modulation; AML12 mouse hepatocytes, oleate lipid droplets, BODIPY imaging; inhibition, % at 6.5 µM; hit rate 0.4% among 240,000; AID 1656;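 active means lipid droplet intensity inhibited by at least 50%, with more than 500 cells counted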
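Test system: AML12 mouse liver cells; schedule: overnight exposure; technique: high-content imaging of BODIPY-stained droplets and DAPI nuclei; read-out: % inhibition of corrected integrated BODIPY droplet signal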
SR-BI uptake up = activators of SR-BI mediated HDL lipid uptake; CHO ldlA[mSR-BI] cells, DiI-HDL uptake fluorescence, 3 h; 100 = double the neutral-control signal; activation, % at 12.5 µM; hit rate 0.096% among 320,000;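 active means mean replicate activation of at least 60% and every replicate at or above 60%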;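 further: 0% = median plate neutral-control signal and 100% = twice that signal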
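Material: SR-BI-overexpressing, LDLR-lacking CHO cells; schedule: compound exposure 3 h, 37 °C; reagent: DiI-labelled HDL at 10 µg/mL final; technique: bottom-read fluorescence, 550/595 nm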
TLR4 MyD88 comp = inhibitors of human TLR4-MyD88 binding; HeLa CL3-4 TLR4/MyD88 BLA complementation, FRET ratio; hit rate 0.18% among 200,000; AID 861; O00206+Q99836; inhibition, % at 8.4 µM; in the data active means inhibition above about 25%;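 further: 0% = vehicle and 100% = reference inhibitor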
NOD2 RIPK2 PPI = inhibitors of human NOD2-RIPK2 interaction; hit rate 0.38% among 360,000; inhibition, % at 4.98 µM; CHO BLA complementation NOD2-RIPK2, CCF4 ratio; O43353; in the data active means inhibition above about 21%;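 further: 0% = vehicle only and 100% = reference blocker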
Starred values were filed as active, the others as inactive; nt = no result given. Hits are enriched below; roughly 1.6% of the tested compounds scored in any of these assays.

SMILES | TLR9-MyD88 inh | SR-BI HDL uptake | Hep lipid drop | SR-BI uptake up | TLR4 MyD88 comp | NOD2 RIPK2 PPI
COc1ccc(NC(=O)c2cn(-c3ccccc3)nc2-c2cc3ccccc3o2)cc1 | -3 | 81* | nt | -81 | -9 | -5
Cc1ccc(CN2CCN(c3ncccn3)CC2)o1 | -9 | -38 | 7 | 38 | 0 | -3
O=C(CS(=O)c1ccc(C(F)(F)F)cc1[N+](=O)[O-])Oc1ccccc1 (stereo unspecified) | -9 | -17 | 6 | 17 | 13 | 9
COc1ccc(-c2nc3ccc(C(=O)NCC(OC)OC)cc3nc2-c2ccc(OC)c(OC)c2)cc1OC | 4 | 75* | 7 | -75 | nt | -5
O=C(CN1CCN(C(C(=O)Nc2ccc(Cl)cc2C(F)(F)F)c2ccccc2)CC1)NC1CC1 (stereo unspecified) | 6 | 10 | nt | -10 | nt | -1
O=S(=O)(CCN1CCCCC1)Oc1ccc(Cl)cc1Cl | 5 | -14 | 11 | 14 | nt | 6
CCCCOc1ccc(-c2ncc(N)cn2)cc1 | -1 | -313 | 13 | 313* | nt | -1
Nc1ccccc1NC(=O)NC(=O)c1ccccc1 | -14 | -9 | 4 | 9 | nt | -9
Cc1cc2n(n1)C(c1ccccc1)CC(c1ccc(Br)cc1)=N2 (stereo unspecified) | 24* | 11 | 44 | -11 | -10 | 22*
C/C(=N\NC(=O)c1nn(C)c(C)c1Br)c1ccc(NC(=O)C2CCCC2)cc1 | 7 | 80* | 23 | -80 | nt | 4
Oc1ccccc1-c1cc(-c2ccc3c(c2)OCCO3)n[nH]1 | -6 | 78* | nt | -78 | -3 | 2
Cc1ccnc(NC(=O)c2ccc(S(=O)(=O)c3ccccc3)cc2)c1 | -7 | 8 | -8 | -8 | 3 | -16
Cc1ccc(C)c(OCCC(=O)NCCc2ccc(Cl)cc2)c1 | -7 | -8 | -3 | 8 | nt | -5
CC(C)C(=O)Nc1ccc(Oc2ccc3c(c2)C(=O)NC3=O)cc1 | 3 | 9 | -6 | -9 | nt | 8
CCOC(=O)C1=C(COC(=O)/C=C/c2ccc(OCC)c(OC)c2)NC(=O)NC1C (stereo unspecified) | -2 | 83* | nt | -83 | nt | -10
O=C(Nc1ccccc1Cl)c1ccc2c(c1)N(Cc1ccc(F)cc1)C(=O)CS2=O (stereo unspecified) | -2 | 82* | nt | -82 | -2 | -11
CC(=O)O[C@H]1CC[C@@]2(C)C(CCC3C2CC[C@]2(C)OC(=O)CCC32)C1 (stereo partly specified) | -3 | 3 | -5 | -3 | -6 | -8
COc1cc(NC(=O)c2c(F)c(F)c(OC)c(F)c2F)ccc1NC(=O)c1cccs1 | 0 | 62 | 7 | nt | nt | -13
CN(c1ccccc1)S(=O)(=O)c1cccc(NC(=O)c2cccc(C#N)c2)c1 | -3 | 42 | nt | -42 | nt | -7
O=C(Nc1ccc(Cl)c(S(=O)(=O)N2CCOCC2)c1)[C@@H]1CCCN1C(=O)c1cccs1 | -1 | 3 | nt | -3 | nt | 1
O=C(CCNC(=O)C1CCN(S(=O)(=O)c2ccccc2)CC1)NCCc1ccc(Cl)cc1 | 0 | 8 | 11 | -8 | nt | 5
COc1ccc(CNC[C@@H](CCCCN(C)Cc2ccc(OC)cc2)N2C[C@H](c3ccccc3)N(CCc3ccc(Cl)c(Cl)c3)C(=O)C2=O)cc1 | 9 | -21 | -12 | 21 | 4 | 29*
CN(C(=O)COC(=O)c1cccs1)c1ccccc1 | 0 | nt | nt | nt | nt | -12
O=C(C[C@H]1CC[C@@H]2[C@H](COC[C@H](O)CN2Cc2cccc(C(F)(F)F)c2)O1)NCCc1ccccc1 | nt | nt | nt | nt | nt | -6
COCC(C)NC(=O)c1cc2c(ccc3ccccc32)oc1=O (stereo unspecified) | -13 | -16 | -2 | 16 | nt | -3
SMILES | TLR9-MyD88 inh | SR-BI HDL uptake | Hep lipid drop | SR-BI uptake up | TLR4 MyD88 comp | NOD2 RIPK2 PPI
N=C1C=CC(=C(c2ccc(N)cc2)c2ccc(N)cc2)C=C1 | 3 | 104* | nt | -104 | nt | -19
CSc1cccc(NC(=S)NCCCN2CCN(c3ccc(F)cc3)CC2)c1 | 6 | -201 | -3 | 201* | -3 | -3
CCc1cc2c(COC(=O)c3cc(S(=O)(=O)N4CCOCC4)ccc3F)cc(=O)oc2cc1O | 11 | 78* | nt | -78 | nt | -8
O=C(c1ccccc1F)N(Cc1ccc2c(c1)OCO2)Cc1cc2cc3c(cc2n2nnnc12)OCO3 | -1 | 72* | nt | nt | -6 | -4
CC(C)(C)C(=O)Nc1ccc(C(=O)N/N=C/c2ccccc2OC(=O)c2ccc(Cl)cc2)cc1 | -8 | 97* | -4 | -97 | -1 | -9
CN(C)c1ccc(/C=N/NC(=O)C(=O)/C=C2\NC3(CCCC3)Cc3ccccc32)cc1 | 7 | 94* | -3 | -94 | 4 | 11
COc1ccc(-c2oc(=O)c3cc(OC)c(OC)cc3c2C#CCCCO)cc1 | -2 | 78* | nt | -78 | nt | 10
O=C(O)c1ccc(N2CCCCCC2)c(N2C(=O)c3ccccc3C2=O)c1 | -1 | -4 | 12 | 4 | -16 | 2
Cc1ccc(C(=O)N2CCN(c3ccc(NC(=O)c4cccnc4)cc3)CC2)cc1 | -4 | 11 | 16 | -11 | 6 | -8
CCC(=O)Nc1ccc(NC(=S)NC(=O)/C=C/c2ccco2)cc1 | -9 | 89* | 0 | -89 | nt | 2
COc1cccc(/C=N/NC(=O)c2ccc(-c3ccccc3)cc2)c1O | -4 | 123* | -5 | -123 | -7 | 7
CCOc1c2ccc(C(=O)NCc3ccc(OC(F)(F)F)cc3)cc2nn1CC | -5 | -26 | nt | 26 | -12 | 3
CCOc1cc(C(=O)Nc2cc(C(=O)OC)ccc2C)ccc1OCC(=O)N1CCOCC1 | -10 | 73* | nt | -73 | nt | 3
NS(=O)(=O)c1ccc(CCNC(=O)c2cc(-c3ccccc3)nc3ccccc23)cc1 | 6 | 80* | -2 | -80 | 1 | -9
Cc1c(NC(=O)CSc2nnc3c4ccccc4n(CCc4ccccc4)c3n2)c(=O)n(-c2ccccc2)n1C | 3 | 82* | nt | -82 | -5 | -9
Cc1ccc(N2C(=O)c3cccc4c([N+](=O)[O-])ccc(c34)C2=O)c2cccnc12 | 8 | nt | -1 | nt | nt | 13
Cc1ccccc1CC(=O)Nc1cccc(S(=O)(=O)N2CCCC2)c1 | 7 | -3 | nt | 3 | nt | -3
O=C(CSc1nnc(NC2CCCCC2)s1)Nc1ccc2c(c1)C(=O)c1ccccc1C2=O | 10 | 73* | 33 | -73 | 4 | -8
CCOc1ccc(NC(=O)CN(C)C(=O)c2ccc3c(c2)C(=O)N(CCC(C)C)C3=O)cc1OCC | -4 | 78* | -9 | -78 | nt | -2
COc1ccc(CCNC(=O)c2ccc(N3CCCCS3(=O)=O)cc2)cc1OC | 0 | 79* | 24 | -79 | nt | 2
COc1ccc(C)cc1NC(=O)C1CCN(C(=O)Cc2ccccc2)CC1 | -13 | 76* | 13 | -76 | 2 | -2
O=C(COC(=O)C1=COCCO1)NC1CCCCCCC1 | 7 | -19 | -7 | 19 | -15 | 1
Cc1cc(C)nc(Sc2ccc([N+](=O)[O-])cc2[N+](=O)[O-])n1 | -4 | -19 | -6 | 19 | -5 | 10
